High-throughput results deposited in PubChem by several laboratories.
An excerpt weighted towards active compounds, which were near 1.9% of everything screened.
Hck Nef HTS = human Hck-Nef kinase inhibition; AID 463187; actives 0.68% (n = 220,000); Recombinant Hck-YEEI plus Nef, Z-Lyte FRET kinase assay; P08631; inhibition, % at 20 µM;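 active = Hck-Nef kinase inhibition above about 50%, limit read from the data; inactive = inhibition below that limit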;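 also: 0% = DMSO with Hck plus Nef and 100% = Hck alone without Nef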
Target sequence (P08631 whole entry, looked up): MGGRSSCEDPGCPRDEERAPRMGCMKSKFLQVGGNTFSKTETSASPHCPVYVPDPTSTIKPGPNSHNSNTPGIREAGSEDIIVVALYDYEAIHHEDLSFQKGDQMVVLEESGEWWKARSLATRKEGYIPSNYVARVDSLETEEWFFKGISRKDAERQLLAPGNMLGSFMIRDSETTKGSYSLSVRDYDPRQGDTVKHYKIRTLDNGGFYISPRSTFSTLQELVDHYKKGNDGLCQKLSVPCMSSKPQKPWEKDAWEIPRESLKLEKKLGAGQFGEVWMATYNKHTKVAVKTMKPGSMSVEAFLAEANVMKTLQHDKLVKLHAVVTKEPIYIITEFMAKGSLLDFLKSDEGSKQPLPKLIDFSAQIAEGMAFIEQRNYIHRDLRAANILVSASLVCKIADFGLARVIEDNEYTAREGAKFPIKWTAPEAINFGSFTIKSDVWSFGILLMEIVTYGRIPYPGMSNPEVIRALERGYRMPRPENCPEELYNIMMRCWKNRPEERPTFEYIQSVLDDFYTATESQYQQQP
TbHK1 inh = T. brucei hexokinase 1 inhibition | recombinant TbHK1, G6PDH-coupled NADH A340 | inhibition, % at 10 µM | actives 0.11% (n = 220,000);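 active = inhibition of 50% or more in the single-dose primary screen; inactive = inhibition below 50%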
Runt-CBFb FRET = blocks binding of human RUNX1 Runt domain to CBFb. Cerulean-Runt/Venus-CBFb FRET ratio 530/480, 1 h. Q01196+Q13951. AID 1496. inhibition, % at 20 µM. actives 0.46% (n = 220,000);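 active = inhibition over about 50% at 20 µM in the single-dose screen, limit read from the data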;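 also: 0% = DMSO wells and 100% = excess unlabeled CBFb competitor control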
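test system = Cerulean-Runt domain fusion protein, energy donor | probe or stimulus = Venus-CBFb binding partner, 100 nM | incubation = two 1 h room-temperature incubations shielded from light | detection = fluorescence energy transfer, 422 nm excitation, 530/480 nm emission | measure = loss of energy transfer signal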
RanGTP-Impb inh = inhibitors of RanGTP-importin-beta interaction, primary screen, biochemical, FRET, CFP-Ran, YFP-importin-beta, homogeneous; inhibition, % (concentration not given with the values); actives 1.1% (n = 300,000); cell-free CFP-Ran/YFP-importin-beta FRET ratio;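 active = more than half of the replicate wells show a fall in the fluorescence ratio signal beyond about 16%, limit read from the data, passing the limit was not always enough; inconclusive = exactly half of the replicate wells pass the set limit; inactive = fewer than half of replicates pass the limit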;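 also: 0% = DMSO wells and 100% = Ran loaded with GDP instead of GTP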
Runt-SMMHC FRET = Runt domain-CBFb-SMMHC interaction inhibition; Q01196+Q13951; Cerulean-Runt/Venus-CBFb-SMMHC FRET ratio 530/480, 1 h; inhibition, % at 20 µM; actives 0.74% (n = 220,000);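 active = mean inhibition across duplicate retests at 20 µM reaching about 50%, limit read from the data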;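 also: 0% = DMSO wells and 100% = wells with excess untagged CBFb-SMMHC; inhibitors lower the FRET ratio by blocking Runt binding to CBFb-SMMHC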
G6PDH counter = inhibits Leuconostoc G6PDH, counter-screen for TbHK1 inhibitors. shares compounds with TbHK1 inh. purified G6PDH, NADH absorbance, 1 h. inhibition, % at 10 µM. actives 7% (n = 210). AID 2516;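 active = at least 50% inhibition in the glucose-6-phosphate dehydrogenase coupled counterscreen; inconclusive = no clear call, values can overlap the other calls; inactive = inhibition below 50%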
TbHK1 rescreen = confirmation of Trypanosoma brucei hexokinase 1 inhibitors; shares compounds with TbHK1 inh; recombinant TbHK1, G6PDH-coupled NADH A340 absorbance; inhibition, % at 10 µM; actives 10% (n = 210); AID 2560;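 active = inhibition of at least 50% in both of the two screening runs; inconclusive = at least 50% in one run, below 50% in the other; inactive = inhibition below 50% in both runs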;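 also: 0% and 100% set by the maximum and minimum signal control wells on each plate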
RUNX1 CBFb TR = disrupts human RUNX1 Runt domain binding to CBFb | shares compounds with Runt-CBFb FRET | TR-FRET RUNX1 Runt domain-CBFb binding | inhibition, % at 20 µM | actives 20% (n = 480); in the data active = inhibition above about 40%
Hck Nef conf = confirmation of Hck-Nef kinase inhibitors. shares compounds with Hck Nef HTS. Recombinant Hck-YEEI:Nef, Z-Lyte FRET kinase assay. calls only at 10 µM. actives 28% (n = 1,300);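 active = average inhibition of at least 50%, with Z-scores no higher than 3 in both the phospho-tyrosine peptide and fluorescence counterscreens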
An asterisk follows results filed as active; ? = inconclusive; / = no result shown; + = active, no number.

SMILES	Hck Nef HTS	TbHK1 inh	Runt-CBFb FRET	RanGTP-Impb inh	Runt-SMMHC FRET	RUNX1 CBFb TR	others
N#CC1=C(N)Oc2cc(N)ccc2C1c1ccc(F)cc1 (centres undefined)	4.2	-11.7	72.6*	76.1*	86.0*	-11.4
COc1cccc(=O)c2c(C)n(-c3cc(C)cc(C)c3)c(C)c12	1.7	-5.5	1.9	-16.6	-3.0	/
CCCCN(C(=O)c1cccc(S(=O)(=O)N2CCCCC2)c1)C1CCS(=O)(=O)C1 (centres undefined)	/	/	/	3.1	/	/
CN1CCN(Cc2c(O)c(Cl)cc3c(-c4ccccc4)cc(=O)oc23)CC1	6.1	-6.2	-2.3	-0.4	38.7	/
Cc1cc2nc3ccc(=[N+](C)C)cc-3sc2cc1N	1.3	65.9*	25.9	6.2	-5.9	/	G6PDH counter=126.0*;TbHK1 rescreen=76.7*
CCc1ccc2[nH]cc(S(=O)(=O)c3ccc(C)c(C)c3)c(=O)c2c1	/	/	/	-1.5	/	/
CC(C)CC(=O)NN1CCCCC1	-22.2	4.8	75.3*	8.8	-0.2	58.5*
O=C1CSC(=S)N1/N=C/c1cc(Br)ccc1O	/	/	/	-0.4	/	/
Oc1ccc(N2CCN(Cc3cc4c(cc3Br)OCCO4)CC2)cc1	/	/	/	0.1	/	/
Cc1cc(N2CCOCC2)c2c(N)c(C)cc(C)c2n1	1.7	-10.8	62.4*	/	41.2	-3.2
COc1ccccc1C1C(C#N)=C(N)Oc2cc(C)n(CCCn3ccnc3)c(=O)c21 (centres undefined)	1.3	-2.0	2.7	-3.8	-4.8	/
Oc1ccc(O)c(-c2cnns2)c1	3.7	4.9	70.8*	-0.5	/	-16.6
O=C(Nc1ccc(-c2nc3ccccc3s2)c(O)c1)C1=COCCO1	67.3*	-13.0	59.3*	-31.0	128.4*	2.0
O=C(O)C(Cc1ccccc1)N1C(=O)/C(=C/C=C/c2ccco2)SC1=S (centres undefined)	91.8*	51.0*	21.6	-3.3	-23.1	/	G6PDH counter=-71.3;TbHK1 rescreen=39.8;Hck Nef conf=+
CCCCn1nc(NC(=O)COC)c2cc3ccc(C)cc3nc21	/	/	/	4.7	/	/
CN(C)c1ccc2nc3ccc(=[N+](C)C)cc-3sc2c1	39.1	75.1*	26.1	/	5.5	/	G6PDH counter=127.8*;TbHK1 rescreen=76.8*
COc1ccc(S(=O)(=O)NC2CCc3ccccc32)cc1OC (centres undefined)	/	/	/	-2.5	/	/
CCc1csc(CCNC(=O)C2CCC(=O)N(CCc3cccc(F)c3)C2)n1 (centres undefined)	/	/	/	4.9	/	/
CC(C)(C)c1ccc(C(=O)COC(=O)CN2C(=O)NC3(CCCC3)C2=O)cc1	/	/	/	0.0	/	/
Cc1cc(C)nc(/N=C(\N)Nc2ccccc2-c2ccccc2)n1	24.4	10.2	1.3	2.6	0.4	/
NC1=NC(=O)/C(=C/C=C/c2cccs2)S1	/	/	/	-6.8	/	/
CN(C)S(=O)(=O)c1ccc(=S)[nH]c1	0.8	-9.6	50.3*	0.5	42.9	-60.8
COc1ccc(CC(=O)OC(C)CN2CCCC2)cc1 (centres undefined)	4.9	55.5*	0.9	3.6	3.3	/	G6PDH counter=0.3;TbHK1 rescreen=-3.2
Oc1ccc2ccccc2c1C=NCc1ccccc1	-3.7	-1.9	118.8*	-4.2	3.1	17.4
CC1CCCN(S(=O)(=O)c2ccc3oc(=O)ccc3c2)C1 (centres undefined)	/	/	/	2.7	/	/
SMILES	Hck Nef HTS	TbHK1 inh	Runt-CBFb FRET	RanGTP-Impb inh	Runt-SMMHC FRET	RUNX1 CBFb TR	others
S=c1nc(-c2cc(Cl)ccc2Cl)[nH][nH]1	-2.8	-0.7	56.9*	-1.7	40.1	-18.8
CC1Cc2ccccc2N1C(=O)COC(=O)CCc1nc2ccccc2c(=O)[nH]1 (centres undefined)	-1.6	-2.8	0.0	-3.6	-2.7	/
CCOC(=O)CNC(=O)CSc1nnc(-c2ccco2)n1Cc1ccco1	2.2	7.2	12.5	-1.8	0.4	/
O=c1c(O)cccc2cc(O)c(O)c(O)c12	65.4*	69.7*	23.5	?	-3.7	/	G6PDH counter=-8.4;TbHK1 rescreen=?;Hck Nef conf=+
CCN(CC)c1ccc2cc(-c3nc4ccccc4[nH]3)c(=O)oc2c1	-8.7	68.3*	19.3	129.1*	78.7*	/	G6PDH counter=110.9*;TbHK1 rescreen=83.9*
CCC(C)NC(=O)CC(C)C (centres undefined)	17.4	-4.2	1.8	1.4	0.3	/
C=CCn1c(SCC(=O)Nc2ccc(N3CCOCC3)cc2)nc2ccccc2c1=O	/	/	/	-2.8	/	/
O=C(Cn1c(=O)oc2ccccc21)Nc1n[nH]c(=S)s1	-64.9	-13.2	54.5*	0.4	22.2	63.0*
Cc1ccc(-n2c(N)c(C(=O)Nc3c(C)n(C)n(-c4ccccc4)c3=O)c3nc4ccccc4nc32)cc1	5.3	-19.3	1.3	-11.4	-18.7	/
Cc1cccc(-n2c(O)c(C=Nc3ccccc3-c3n[nH]c(=S)[nH]c3=O)c3ccccc3c2=O)n1	-14.1	-16.5	7.4	5.3	9.8	/
CN(C)S(=O)(=O)c1cccc(NC(=S)NN=C(Cc2ccccc2)Cc2ccccc2)c1	-2.4	51.4*	11.6	-4.1	15.8	/	G6PDH counter=12.5;TbHK1 rescreen=-4.1
CC1(C)CC(=O)C2=C(C1)Nc1[nH]c(=S)[nH]c(=O)c1C2c1ccccc1 (centres undefined)	0.0	-13.5	50.2*	3.8	59.1*	12.3
CSc1nnc(-c2ccccc2)o1	4.2	54.9*	-2.0	-1.1	5.4	/	G6PDH counter=-3.6;TbHK1 rescreen=2.2
O=C(CCSc1ccccn1)c1ccccc1	13.7	-11.2	58.7*	1.8	45.2	4.9
Cc1nn(-c2ccccc2)cc1C(c1c(N)[nH]c(=S)[nH]c1=O)c1c(N)[nH]c(=S)[nH]c1=O	28.7	-6.8	55.8*	-0.8	41.4	57.5*
O=C(Nc1c[nH]c(=O)[nH]c1=O)c1ccc2c(c1)C(=O)N(c1cccc([N+](=O)[O-])c1)C2=O	93.6*	56.0*	-2.4	7.3	-8.2	/	G6PDH counter=83.6*;TbHK1 rescreen=69.5*;Hck Nef conf=+
CCN1CCN(C(=S)Nc2cc(S(=O)(=O)N(CC)CC)ccc2C)CC1	25.5	-3.7	0.5	-2.7	-1.1	/
O=C(NCCCn1ccnc1)C1CCCN(S(=O)(=O)c2ccc(F)cc2)C1 (centres undefined)	/	/	/	2.6	/	/
O=C1CSC(=S)N1/N=C/c1ccc(O)c(O)c1O	79.4*	50.3*	38.9	9.6	42.6	/	G6PDH counter=-48.6;TbHK1 rescreen=34.6;Hck Nef conf=+
N#Cc1ccc(N2C(=O)[C@@H]3C(C(=O)c4cnccn4)=NN[C@@H]3C2=O)cc1	-6.4	-12.9	0.3	3.0	-7.8	/
CN(C)CCCNS(=O)(=O)c1cc(Cl)ccc1Cl	0.5	-4.2	-0.7	-0.4	-2.1	/
COC(=O)c1c(NC(=O)CCCC(=O)O)sc(C)c1C	-1.7	-4.3	0.5	-1.5	-0.9	/
